# Test results reported in PubChem BioAssay.
# Active and inactive are the calls of the source.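 How the source made its calls, unless noted: active means viability at or below 10% of carrier control in both of two separate runs; inconclusive means viability at or below 10% in only one of the two runs; inactive means the rest.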 Peptide text beside a SMILES is read from it. * marks the point of attachment. Boc = CC(C)(C)OC(=O)*
# Columns and labels:
# [1] = Her2 expression decrease, cell viability multiplex – SKBR3 breast tumor cells, AlphaScreen, ATP viability, primary screen (AID 461;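 active means Her2 level under about 52% in both replicate screens, with viability over 70% of control, limit read from the data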;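 on Her2 level: lower value means less Her2 protein in the cells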;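 on viability: percent of carrier control wells set as 100% viability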); conditions: SKBR3 Her2 protein level, 18-24 h, measured here: SKBR3 viability, ATP luminescence, at 10 µM
# [2] = molecular target: Receptor tyrosine-protein kinase erbB-2 (Homo sapiens) (UniProt P04626); assay: as above; conditions: 18-24 h, at 10 µM, stronger effect = lower value
# Receptor tyrosine-protein kinase erbB-2 (Homo sapiens), sequence (P04626 whole entry, looked up): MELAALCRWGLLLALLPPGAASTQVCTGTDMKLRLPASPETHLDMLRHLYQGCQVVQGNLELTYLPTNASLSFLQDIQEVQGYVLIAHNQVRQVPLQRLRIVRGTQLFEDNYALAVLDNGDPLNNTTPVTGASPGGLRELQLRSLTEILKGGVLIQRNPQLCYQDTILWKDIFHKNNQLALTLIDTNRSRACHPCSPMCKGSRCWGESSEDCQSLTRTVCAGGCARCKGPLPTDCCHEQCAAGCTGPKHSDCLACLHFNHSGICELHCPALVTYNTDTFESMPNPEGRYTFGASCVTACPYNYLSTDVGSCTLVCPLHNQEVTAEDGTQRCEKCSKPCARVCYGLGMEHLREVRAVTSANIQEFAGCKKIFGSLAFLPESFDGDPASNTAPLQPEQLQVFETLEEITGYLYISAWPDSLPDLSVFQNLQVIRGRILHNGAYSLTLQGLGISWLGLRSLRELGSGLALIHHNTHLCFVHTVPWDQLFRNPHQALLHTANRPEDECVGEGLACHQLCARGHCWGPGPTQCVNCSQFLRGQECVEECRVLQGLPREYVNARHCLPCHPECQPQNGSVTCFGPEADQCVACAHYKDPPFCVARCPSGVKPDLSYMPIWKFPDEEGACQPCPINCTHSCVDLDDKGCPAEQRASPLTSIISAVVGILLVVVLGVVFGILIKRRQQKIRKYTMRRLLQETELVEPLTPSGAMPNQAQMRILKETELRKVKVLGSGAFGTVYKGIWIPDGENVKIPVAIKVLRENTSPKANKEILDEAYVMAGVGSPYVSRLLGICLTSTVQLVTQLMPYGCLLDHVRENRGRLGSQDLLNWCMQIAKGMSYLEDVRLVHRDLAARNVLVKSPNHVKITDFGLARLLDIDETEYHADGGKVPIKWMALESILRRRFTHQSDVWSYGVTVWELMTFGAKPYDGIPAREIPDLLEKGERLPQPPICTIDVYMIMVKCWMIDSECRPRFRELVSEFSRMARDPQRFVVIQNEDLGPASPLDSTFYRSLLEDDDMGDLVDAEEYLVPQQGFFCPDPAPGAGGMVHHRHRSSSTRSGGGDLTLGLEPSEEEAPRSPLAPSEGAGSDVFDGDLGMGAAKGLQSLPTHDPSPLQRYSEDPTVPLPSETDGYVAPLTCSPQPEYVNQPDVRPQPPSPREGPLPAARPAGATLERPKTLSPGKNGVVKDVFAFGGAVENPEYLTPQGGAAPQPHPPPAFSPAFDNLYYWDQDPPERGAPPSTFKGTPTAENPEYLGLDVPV
# [3] = reduced viability of SK-BR-3 breast cancer cells – cell-based, 24 h, human, pilot screen (AID 572); conditions: SK-BR-3 viability, CellTiter-Glo luminescence, at 10 µM, stronger effect = lower value;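 further: compound exposure lasted between 18 and 24 h rather than exactly 24 h; 100% = carrier-treated control wells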
# [4] = HUVEC growth inhibition – cell-based, human, primary screen (AID 575;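 active means viability at or below 30% in both replicate assays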;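 further: 100% = median of untreated cell wells with 0.1% DMSO on each plate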); conditions: HUVEC proliferation, CellTiter-Glo luminescence, 72 h; at 10 µM; stronger effect = lower value
# In short: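 Test system: HUVEC primary cells. Quantity: 1250 endothelial cells in each well. Dosing: single-point 10 µM, DMSO 0.1% final. Incubation: 72 h treatment at 37 °C. Measured by: CTG luminescence. Control set: DMSO cell controls and MePR drug controls. Plate: collagen-coated 384-well format.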
# [5] = H69AR cell proliferation blockers – human, duplicate replicates, primary screen (AID 580;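 active means viability at or under a set limit in both replicates, limit being median viability minus 3 SD, cut at about 48% in these data, passing the limit was not always enough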;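 further: 100% = mean luminescence of untreated wells and 0% = no signal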); conditions: H69AR lung tumor cells viability, ATP luminescence, 72 h; at 10 µM; stronger effect = lower value
# [6] = MRP1 drug-resistance reversers in H69AR cells – cell-based, doxorubicin co-treatment, pilot screen (AID 601;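 active means viability loss from added drug above about 55%, and viability with drug at most 40%, in both replicates, limit read from the data, passing the limit was not always enough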); conditions: CellTiter-Glo, 72 h, at 10 µM; for differential viability (reversal): stronger effect = higher value
# [7] = yeast transport mutant growth inhibition pilot in 384-well plates, post-Golgi transport modulator project (AID 636; in the data active means inhibition above about 31%); conditions: absorbance 615 nm, about 18 h, stronger effect = higher value
# [8] = growth suppression of yeast trafficking mutant, preliminary HTS, modulators of trafficking downstream of Golgi apparatus project, 1536-format plate, OD 615 nm (AID 637; in the data active means inhibition above about 30%); conditions: yeast transport mutant growth, absorbance 615 nm, 18 h; stronger effect = higher value
# [9] = H69AR cells + 2 uM doxorubicin, measured here: viability with 2 uM doxorubicin, stronger effect = lower value
# [10] = H69AR cells, compound alone cytotoxicity
Compound,viability [1],Her2 level [2],viability [3],viability [4],viability [5],differential viability (reversal) ([6]; H69AR cells + 2 uM doxorubicin),"viability [6, 9]","viability [6, 10]",inhibition [7],inhibition [8]
O=C(NC1=NCCS1)NC12CC3CC(CC(C3)C1)C2,111%,106% (inactive),111% (inactive),98.4% (inactive),93% (inactive),4.27% (inactive),88.7%,93%,-4.53% (inactive),5.08% (inactive)
CCn1c(=O)cc(SCC(=O)Nc2cccnc2)c2ccccc21,91.5%,89.5% (inactive),91.5% (inactive),56.5% (inactive),104% (inactive),14.7% (inactive),89.3%,104%,-1.32% (inactive),1.43% (inactive)
O=C(c1cc2ccccc2oc1=O)N1CCSC1c1ccco1 (stereo not given),100%,93.5% (inactive),100% (inactive),97.5% (inactive),91.5% (inactive),6.19% (inactive),85.3%,91.5%,-8.4% (inactive),5.74% (inactive)
O=c1cc(-c2ccc(Cl)cc2)[nH][nH]1,108%,84% (inactive),108% (inactive),93.5% (inactive),91.6% (inactive),5.75% (inactive),85.9%,91.6%,-7.84% (inactive),1% (inactive)
Cc1cc2nc(C3CCN(CC4COc5ccccc5O4)CC3)[nH]c2cc1C (stereo not given),98.5%,87.5% (inactive),98.5% (inactive),3.41% (active),77.8% (inactive),22.7% (inactive),55.2%,77.8%,-3.03% (inactive),2.83% (inactive)
O=C(NC1CCCC1)C1CC1c1ccccc1 (stereo not given),100%,102% (inactive),100% (inactive),93.9% (inactive),98.3% (inactive),-2.33% (inactive),101%,98.3%,-6.13% (inactive),1.15% (inactive)
CC1CCCC(C(=O)OCc2ccccc2)N1 (stereo not given),119%,94% (inactive),119% (inactive),102% (inactive),97.2% (inactive),6.15% (inactive),91%,97.2%,-2.63% (inactive),-1.11% (inactive)
CC(NC(=O)OC(C)(C)C)C(=O)N1CCCC1C(=O)NC(Cc1ccccc1)C(N)=O (stereo not drawn) (Boc-Ala-Pro-Phe-NH2; configuration not given here),105%,94% (inactive),105% (inactive),95.6% (inactive),101% (inactive),4.26% (inactive),97.1%,101%,-1.73% (inactive),4.68% (inactive)
COc1ccc(OC)c(C2=NOC(C(=O)NCCN3CCOCC3)C2)c1 (stereo not given),107%,89.5% (inactive),107% (inactive),102% (inactive),90.6% (inactive),5.3% (inactive),85.3%,90.6%,-1.18% (inactive),-3.27% (inactive)
O=C(CN1C(=O)C2C3C=CC(C3)C2C1=O)NCc1ccc2c(c1)OCO2 (stereo not given),102%,109% (inactive),102% (inactive),97.9% (inactive),98.2% (inactive),8.13% (inactive),90.1%,98.2%,-1.43% (inactive),-7.78% (inactive)
CCN(CC)c1ccc(-c2nn3c(-c4cccnc4)nnc3s2)cc1,91.5%,64% (inactive),91.5% (inactive),37% (inactive),10.9% (active),-4.5% (inactive),15.4%,10.9%,-5.92% (inactive),-7.1% (inactive)
CCN1CCN(c2c(Cl)cccc2NC(=O)c2ccco2)CC1,67.5%,88% (inactive),67.5% (inactive),98.1% (inactive),97.5% (inactive),7.33% (inactive),90.1%,97.5%,-3.33% (inactive),-0.32% (inactive)
CCc1nc(N)c(C#N)c(-c2ccc(OC)c(OC)c2)c1C,98.5%,93% (inactive),98.5% (inactive),91.4% (inactive),87.2% (inactive),9.15% (inactive),78.1%,87.2%,-6.93% (inactive),3.33% (inactive)
CCOC(=O)c1c(NC(=O)OC)sc(C(=O)N(C)C)c1C,109%,94.5% (inactive),109% (inactive),112% (inactive),108% (inactive),20% (inactive),87.9%,108%,-6.89% (inactive),-4% (inactive)
Cc1ccc2[nH]c3c(N4CCOCC4)ncnc3c2c1,116%,95% (inactive),116% (inactive),76.3% (inactive),85.5% (inactive),-15.7% (inactive),101%,85.5%,-3.68% (inactive),8.2% (inactive)
